Results on two compounds are retold here after ChEMBL document CHEMBL4627281, “A small molecule inhibitor of PCSK9 that antagonizes LDL receptor binding via interaction with a cryptic PCSK9 binding groove” (Bioorg Med Chem, 2020).

Data set [1] has as its target Mast/stem cell growth factor receptor Kit (Homo sapiens, UniProt P10721). The data set is described as follows: Inhibition of recombinant human N-terminal GST-tagged c-Kit (544 to end residues) expressed in baculovirus infected Sf21 insect cells using FAM-labelled P22 peptide as substrate preincubated for 10 mins followed by substrate addition and measured after 1 hr in presence of ATP by fluorescence assay.

Data set [2] in a line: Volume of distribution at steady state in CD1 mouse at 0.4 mg/kg, iv administered as cassette dose measured upto 24 hrs by LC-MS/MS analysis. Conditions: in vivo, read-out: Vdss. The format is ADME, organism-based. In short, it runs like this: (§1)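 Male CD1 mice (second cassette 28–29 g, 7–8 weeks) given one IV 5-in-1 cassette at 0.4 mg/kg per compound in 5% DMAC/5% Solutol HS15/90% saline. Blood (~20 µL) into K2EDTA from the facial vein at 0.083–24 h, terminal bleed by cardiac puncture under isoflurane. Blood diluted with deionised water, stored at −80 °C, analysed by positive-ESI mass spectrometry.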

Data set [3] addresses Platelet-derived growth factor receptor beta (Homo sapiens, UniProt P09619). Nature of the data set: Inhibition of recombinant human N-terminal GST-tagged PDGFRbeta cytoplasmic domain (557 to 1106 residues) expressed in baculovirus expression system using FAM-labelled P22 peptide as substrate preincubated for 10 mins followed by substrate addition and measured after 1 hr in presence of ATP by fluorescence assay.

Data set [4] is described as follows: Clearance in CD1 mouse at 0.4 mg/kg, iv administered as cassette dose measured upto 24 hrs by LC-MS/MS analysis. Format: ADME, organism-based. Conditions: in vivo. In short, it runs like this:
as §1

Data set [5] can be described thus: AUClast in CD1 mouse at 0.4 mg/kg, iv administered as cassette dose measured upto 24 hrs by LC-MS/MS analysis. Format: ADME, organism-based. Further details: time < 24 hr, dose 0.4 mg/kg, route intravenous. As to conditions: in vivo. The method in brief:
as §1

The target of data set [6] is Tyrosine-protein kinase ABL1 (Homo sapiens, UniProt P00519). Nature of the data set: Inhibition of recombinant human N-terminal His-tagged Abl (2 to 1130 residues) expressed in baculovirus expression system using FAM-labelled P2 peptide as substrate preincubated for 10 mins followed by substrate addition and measured after 1 hr in presence of ATP by fluorescence assay.
Tyrosine-protein kinase ABL1, sequence (P00519 whole entry, the tested form may be a part): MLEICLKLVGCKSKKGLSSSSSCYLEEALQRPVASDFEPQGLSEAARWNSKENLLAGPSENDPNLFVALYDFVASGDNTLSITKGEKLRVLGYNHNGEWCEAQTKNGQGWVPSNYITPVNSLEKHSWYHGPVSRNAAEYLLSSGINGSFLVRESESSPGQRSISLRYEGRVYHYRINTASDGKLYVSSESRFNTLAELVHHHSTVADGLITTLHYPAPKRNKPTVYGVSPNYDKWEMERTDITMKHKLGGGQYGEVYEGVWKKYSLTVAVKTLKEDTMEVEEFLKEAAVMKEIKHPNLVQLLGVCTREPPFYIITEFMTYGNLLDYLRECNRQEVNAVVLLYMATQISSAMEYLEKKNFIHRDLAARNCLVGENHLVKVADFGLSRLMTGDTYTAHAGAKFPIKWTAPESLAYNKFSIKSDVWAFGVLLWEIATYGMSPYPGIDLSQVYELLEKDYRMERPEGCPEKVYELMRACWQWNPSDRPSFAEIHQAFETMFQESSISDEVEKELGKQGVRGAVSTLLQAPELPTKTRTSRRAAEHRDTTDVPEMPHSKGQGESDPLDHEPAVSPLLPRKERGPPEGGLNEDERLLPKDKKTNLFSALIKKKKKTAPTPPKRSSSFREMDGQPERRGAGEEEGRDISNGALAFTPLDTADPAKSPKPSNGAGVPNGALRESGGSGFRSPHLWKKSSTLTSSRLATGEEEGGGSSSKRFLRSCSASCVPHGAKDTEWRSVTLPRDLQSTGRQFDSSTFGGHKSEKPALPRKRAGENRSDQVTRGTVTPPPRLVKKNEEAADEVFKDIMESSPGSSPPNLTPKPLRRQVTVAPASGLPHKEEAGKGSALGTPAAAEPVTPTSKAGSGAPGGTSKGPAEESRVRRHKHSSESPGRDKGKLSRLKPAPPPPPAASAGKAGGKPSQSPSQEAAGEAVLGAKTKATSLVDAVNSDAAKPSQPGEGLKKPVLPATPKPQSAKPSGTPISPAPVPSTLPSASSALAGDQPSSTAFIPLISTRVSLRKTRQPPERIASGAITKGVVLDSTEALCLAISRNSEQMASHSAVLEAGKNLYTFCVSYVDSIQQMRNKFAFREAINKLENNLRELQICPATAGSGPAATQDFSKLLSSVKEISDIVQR

The target of data set [7] is Proto-oncogene tyrosine-protein kinase Src (Homo sapiens, UniProt P12931). The data set is described as follows: Inhibition of recombinant human full-length N-terminal GST-tagged SRC (1 to 536 residues) expressed in baculovirus expression system using FAM-labelled P4 peptide as substrate preincubated for 10 mins followed by substrate addition and measured after 1 hr in presence of ATP by fluorescence assay.
Proto-oncogene tyrosine-protein kinase Src, sequence (P12931 2-536 limits assumed): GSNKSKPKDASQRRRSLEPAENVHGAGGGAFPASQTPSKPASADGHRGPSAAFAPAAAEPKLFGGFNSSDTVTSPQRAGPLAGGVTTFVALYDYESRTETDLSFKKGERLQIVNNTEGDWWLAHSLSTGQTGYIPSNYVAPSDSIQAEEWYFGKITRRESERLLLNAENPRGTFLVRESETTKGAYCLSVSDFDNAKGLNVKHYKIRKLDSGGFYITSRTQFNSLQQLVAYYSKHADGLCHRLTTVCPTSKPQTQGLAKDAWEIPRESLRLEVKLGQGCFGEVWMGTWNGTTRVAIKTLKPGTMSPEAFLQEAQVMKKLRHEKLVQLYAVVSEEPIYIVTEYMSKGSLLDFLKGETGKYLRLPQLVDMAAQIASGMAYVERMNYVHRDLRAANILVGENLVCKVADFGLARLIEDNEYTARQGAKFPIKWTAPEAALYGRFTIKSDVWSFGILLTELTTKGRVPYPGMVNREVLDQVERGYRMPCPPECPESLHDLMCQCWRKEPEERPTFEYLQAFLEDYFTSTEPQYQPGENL

A short description of data set [8]: AUCinfinity in CD1 mouse at 0.4 mg/kg, iv administered as cassette dose measured upto 24 hrs by LC-MS/MS analysis. Format: ADME, organism-based. Details: dose 0.4 mg/kg, route intravenous, time infinity. As to conditions: in vivo. The method in brief:
as §1

The subject of data set [9] is PCSK9/LDLR (Homo sapiens), Q8NBP7+P01130 [D374Y]. Nature of the data set: Inhibition of PCSK9 D374Y mutant (unknown origin) and LDLR protein-protein interaction in human HepG2 cells assessed as increase in Bodipy FL-labelled LDL uptake at 0.1 or 1 uM preincubated for 16 hrs followed by Bodipy FL-labelled LDL addition and measured after 4 hrs by fluorescence assay. The format is cell-based. In short, it runs like this: (§2)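 HepG2 cells seeded at 2 × 10^5 cells/mL and attached overnight, then incubated 16 h with PCSK9-D374Y (2 μg/mL) plus compound (0.1 or 1 µM). Medium replaced with 10 μg/mL Bodipy FL LDL for 4 h. Cells washed with warm PBS; fluorescence read at ex 485/em 530 nm. Mean ± S.D.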

Data set [10] can be described thus: Mean residence time (0 to infinity) in CD1 mouse at 0.4 mg/kg, iv administered as cassette dose measured upto 24 hrs by LC-MS analysis. The format is ADME, organism-based. As to conditions: in vivo. The method in brief: as §1
Data set [11] in a line: Terminal half life in CD1 mouse at 0.4 mg/kg, iv administered as cassette dose measured upto 24 hrs by LC-MS/MS analysis. Format: ADME, organism-based. Conditions: in vivo, read-out: beta t1/2 (converted). In short, it runs like this:
as §1

Data set [12] concerns the target PCSK9/LDLR (Homo sapiens) (UniProt Q8NBP7+P01130). The data set is described as follows: Inhibition of recombinant human His-tagged PCSK9 interaction with recombinant LDLR AB domain (unknown origin) at higher concentration measured after 3 hrs by horseradish peroxidase-coupled TMB substrate based spectrophotometry relative to control. Format: protein assay. The method in brief:
(§3)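 ELISA plates pre-coated with LDLR-EGF-AB domain. Compounds serially diluted from 10 mM DMSO stocks in reaction buffer, with 7 ng His-tagged human PCSK9 added, 3 h at room temperature with shaking. Binding detected with biotinylated anti-His antibody (1 h), then HRP-streptavidin (20 min), then substrate (15 min); absorbance read at 450/540 nm. IC50 taken from the % inhibition curve.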

In data set [13] the target is PCSK9/LDLR (Homo sapiens, UniProt Q8NBP7). Nature of the data set: Inhibition of recombinant human His-tagged PCSK9 interaction with recombinant LDLR AB domain (unknown origin) measured after 3 hrs by horseradish peroxidase-coupled TMB substrate based spectrophotometry. Format: protein assay. The method in brief:
as §3

The test system of data set [14] is PCSK9/LDLR (Homo sapiens), Q8NBP7+P01130 [D374Y]. Nature of the data set: Inhibition of PCSK9 D374Y mutant (unknown origin) and LDLR protein-protein interaction in human HepG2 cells assessed as increase in Bodipy FL-labelled LDL uptake preincubated for 16 hrs followed by Bodipy FL-labelled LDL addition and measured after 4 hrs by fluorescence assay. The format is cell-based. In short, it runs like this: as §2

Structures are written as SMILES. Activity calls are given as the source filed them. No cut-off for these calls is given here.

PCSK9/LDLR (Homo sapiens), sequence (P01130 22-860 partner limits assumed): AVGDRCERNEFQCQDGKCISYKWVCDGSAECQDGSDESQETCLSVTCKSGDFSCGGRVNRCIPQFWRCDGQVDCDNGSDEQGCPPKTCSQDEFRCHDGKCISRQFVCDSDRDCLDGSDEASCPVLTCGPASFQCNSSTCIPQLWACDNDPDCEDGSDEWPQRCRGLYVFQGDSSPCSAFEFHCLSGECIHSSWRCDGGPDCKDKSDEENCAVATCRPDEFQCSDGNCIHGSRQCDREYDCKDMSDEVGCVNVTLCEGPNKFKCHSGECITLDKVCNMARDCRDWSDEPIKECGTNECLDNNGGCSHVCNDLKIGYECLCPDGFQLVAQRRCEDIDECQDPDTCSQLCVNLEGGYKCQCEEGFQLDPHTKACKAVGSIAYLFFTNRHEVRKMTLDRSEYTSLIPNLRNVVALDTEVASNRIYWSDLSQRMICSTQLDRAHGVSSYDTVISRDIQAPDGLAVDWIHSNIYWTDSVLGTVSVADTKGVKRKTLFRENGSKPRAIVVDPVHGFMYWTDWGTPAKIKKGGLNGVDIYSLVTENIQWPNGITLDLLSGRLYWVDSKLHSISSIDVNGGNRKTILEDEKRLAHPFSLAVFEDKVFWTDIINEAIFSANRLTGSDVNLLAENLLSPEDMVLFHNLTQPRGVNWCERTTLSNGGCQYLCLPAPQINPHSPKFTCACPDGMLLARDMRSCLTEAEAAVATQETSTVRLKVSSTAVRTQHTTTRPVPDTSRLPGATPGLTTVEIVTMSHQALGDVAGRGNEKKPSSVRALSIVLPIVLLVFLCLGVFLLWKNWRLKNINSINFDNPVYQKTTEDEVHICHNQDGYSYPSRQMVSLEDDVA
PCSK9/LDLR (Homo sapiens), sequence (Q8NBP7 31-152 limits assumed): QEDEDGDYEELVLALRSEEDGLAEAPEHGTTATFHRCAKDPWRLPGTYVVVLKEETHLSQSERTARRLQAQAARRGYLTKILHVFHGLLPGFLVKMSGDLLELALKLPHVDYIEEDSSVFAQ
PCSK9/LDLR (Homo sapiens), sequence (Q8NBP7 153-692 limits assumed): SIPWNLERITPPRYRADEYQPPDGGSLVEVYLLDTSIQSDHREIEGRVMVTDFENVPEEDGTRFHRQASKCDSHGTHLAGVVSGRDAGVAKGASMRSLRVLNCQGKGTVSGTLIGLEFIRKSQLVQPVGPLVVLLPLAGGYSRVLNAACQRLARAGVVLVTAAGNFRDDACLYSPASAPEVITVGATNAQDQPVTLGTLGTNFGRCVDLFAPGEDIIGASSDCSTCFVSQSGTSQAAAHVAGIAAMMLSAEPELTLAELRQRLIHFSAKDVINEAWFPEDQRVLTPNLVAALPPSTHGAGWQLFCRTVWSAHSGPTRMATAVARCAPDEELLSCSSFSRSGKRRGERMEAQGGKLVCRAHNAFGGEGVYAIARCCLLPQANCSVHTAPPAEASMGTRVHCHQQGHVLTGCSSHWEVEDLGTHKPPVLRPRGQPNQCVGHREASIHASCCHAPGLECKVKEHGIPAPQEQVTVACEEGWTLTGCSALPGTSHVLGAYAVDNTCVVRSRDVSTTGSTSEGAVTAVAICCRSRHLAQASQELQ
PCSK9/LDLR, sequence (Q8NBP7 31-152 limits assumed): as the sequence (Q8NBP7 31-152 limits assumed) above
PCSK9/LDLR, sequence (Q8NBP7 153-692 limits assumed): as the sequence (Q8NBP7 153-692 limits assumed) above
PCSK9/LDLR, sequence (P01130 22-860 partner limits assumed): as the sequence (P01130 22-860 partner limits assumed) above
Mast/stem cell growth factor receptor Kit, sequence (P10721 whole entry): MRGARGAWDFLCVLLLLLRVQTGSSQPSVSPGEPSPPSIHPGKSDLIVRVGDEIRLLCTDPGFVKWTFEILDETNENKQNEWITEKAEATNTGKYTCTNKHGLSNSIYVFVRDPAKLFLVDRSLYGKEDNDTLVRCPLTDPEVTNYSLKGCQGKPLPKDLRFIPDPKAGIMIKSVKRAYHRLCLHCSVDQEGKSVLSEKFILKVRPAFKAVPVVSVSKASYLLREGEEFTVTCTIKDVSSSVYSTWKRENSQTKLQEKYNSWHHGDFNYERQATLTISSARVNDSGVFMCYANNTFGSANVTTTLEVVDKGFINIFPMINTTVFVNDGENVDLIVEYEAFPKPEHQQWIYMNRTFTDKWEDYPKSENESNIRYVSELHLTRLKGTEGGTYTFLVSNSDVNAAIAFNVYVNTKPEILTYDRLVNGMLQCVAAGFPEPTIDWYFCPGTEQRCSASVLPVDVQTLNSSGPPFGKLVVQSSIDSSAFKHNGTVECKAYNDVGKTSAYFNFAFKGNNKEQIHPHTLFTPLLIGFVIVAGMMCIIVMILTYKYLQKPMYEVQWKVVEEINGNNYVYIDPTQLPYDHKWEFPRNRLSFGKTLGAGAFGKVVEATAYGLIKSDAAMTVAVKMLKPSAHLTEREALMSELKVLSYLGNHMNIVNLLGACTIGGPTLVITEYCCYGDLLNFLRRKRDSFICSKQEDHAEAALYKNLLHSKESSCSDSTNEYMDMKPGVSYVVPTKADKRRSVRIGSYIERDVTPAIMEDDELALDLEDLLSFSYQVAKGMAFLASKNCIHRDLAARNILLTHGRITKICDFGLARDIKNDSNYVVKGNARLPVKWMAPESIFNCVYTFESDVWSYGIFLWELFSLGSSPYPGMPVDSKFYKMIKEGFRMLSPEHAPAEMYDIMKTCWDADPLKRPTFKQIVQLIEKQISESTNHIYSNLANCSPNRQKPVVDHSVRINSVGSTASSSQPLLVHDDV

With `Cc1cn(-c2cc(NC(=O)c3ccc(C)c(Oc4ccccc4)c3)cc(N3CCN(C)CC3)c2)cn1`, the IC50 in [1] is above 10 µM; in [3], 7.66 µM; in data set [6], above 10 µM; in data set [7], above 10 µM; in data set [13], 0.759 µM. In addition, the Vd in data set [2] was found to be 9.26 L/kg. The same compound had a clearance in data set [4] of 17.5 mL/min/kg. In addition, the AUC(0-t) at 24 h in data set [5] amounted to 338 ng·h/mL. For the same compound, in [8], the total exposure AUC(0-inf) came out at 384 ng·h/mL. For the same compound, the inhibition result in data set [9] is “inactive”. Moreover, in data set [10], the MRT inf is 8.98 h. In data set [11], the half-life was 7.36 h. Moreover, the Imax in [12] stood at 20%.

As for `Cc1cn(-c2cc(NC(=O)c3ccc(C)c(Oc4cccc5ccncc45)c3)cc(N3CCN(C)CC3)c2)cn1`, the IC50 in data set [1] was 0.227 µM; in [3] it was 3.29 µM; in [6] it was above 10 µM; in data set [7], 2.61 to 2.62 µM; in data set [13], 0.078 µM. The Vd in [2] amounted to 6.7 L/kg. In data set [4], the clearance was 50.8 mL/min/kg. This compound showed an AUC(0-t) at 24 h in [5] of 128 ng·h/mL. The compound also returned an AUC(0-inf) in data set [8] of 133 ng·h/mL. In data set [10], this compound gave a mean residence time MRT inf of 2.3 h. In addition, the half-life in [11] is 2.77 h. Also, the Imax in data set [12] is above 35%. Besides, the inhibition result in data set [14] is “Dose-dependent effect”.
